Assay results reported in ChEMBL document CHEMBL1152409, “Constituents of the moss Polytrichum commune” (J Nat Prod, 2009).

How the values were obtained:
Type in all cases: functional, cell-based
MDA-MB-435 = test: Cytotoxicity against human MDA-MB-435 cells after 24 hrs by MTT assay; details: MDA-MB-435, 24 h
Outline: (§1)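 Cell lines from ATCC were seeded at 3000 cells per well and exposed to a range of compound concentrations 24 h after seeding. Treatment lasted 24 h. MTT was then added and plates were incubated for a further 24 h. Viability was read as absorbance at 570 nm, and IC50 was determined.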

[1] = Cytotoxicity against human cells 6T-CEM after 24 hrs by MTT assay; outline: as §1
LoVo = test: Cytotoxicity against human LoVo cells after 24 hrs by MTT assay; outline: as §1
A549 = test: Cytotoxicity against human A549 cells after 24 hrs by MTT assay; details: A549, 24 h; outline: as §1
HepG2 = test: Cytotoxicity against human HepG2 cells after 24 hrs by MTT assay; details: HepG2, 24 h; outline: as §1

Measured: IC50

O=C1C[C@@H](c2ccccc2)Oc2cc(O)cc(/C=C\c3ccccc3)c21 [COMMUNIN A]
> 5 µg/mL: all assays above

O=C1C[C@@H](c2ccccc2)Oc2cc(O)cc(/C=C/c3ccccc3)c21 [COMMUNIN B]
> 5 µg/mL: all assays above

O=C1C[C@@H]2c3ccccc3O[C@H]3c4ccc(O)cc4-c4c(O)cc(O)c1c4[C@H]23 [OHIOENSIN H]
> 5 µg/mL: all assays above
